Results: ChEMBL document CHEMBL4477191, “Haliclonadiamine Derivatives and 6-epi-Monanchorin from the Marine Sponge Halichondria panicea Collected at Iriomote Island” (J Nat Prod, 2016)
Counter-ions that a name gives are not always drawn. Active and inactive are the calls of the source. The rule behind the calls is not given here.

Key:
Huh-7 = test: Cytotoxicity against human HuH7 cells assessed as reduction in cell viability after 72 hrs by WST-1 assay; type: functional, cell-based; settings: Huh-7, 72 h
How it was run: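 Cells seeded at 1 × 10^4 per well, cultured overnight, then exposed to compound for 72 h. WST-1 (0.5 mM) with 1-PMS (0.02 mM) in medium added for 60 min at 37 °C. Absorbance read at 438 nm, reference 620 nm. Viability expressed as percent of 0.1% EtOH-treated controls. IC50 reported.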

[1] = test system: Mycolicibacterium smegmatis; test: Antimycobacterial activity against Mycobacterium smegmatis NBRC 3207 at 10 to 20 ug/disc after 2 days by paper disc method; type: functional, organism-based
How it was run: (§1)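 Strain stored in 20% glycerol at −80 °C. Grown in Middlebrook 7H9 broth with 0.05% polysorbate 80, 0.5% glycerol and 10% OADC at 37 °C for 2 days, then adjusted to 1.0 × 10^6 CFU/mL and spread on the same medium with 1.5% agar. Samples in CH3OH dried onto 6 mm filter discs, incubated 37 °C for 2 days. Read-out is inhibition zone (mm). Streptomycin sulfate 5 μg/disc as positive control, CH3OH as negative control.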

[2] = test system: Mycolicibacterium smegmatis; test: Antimycobacterial activity against Mycobacterium smegmatis NBRC 3207 at 10 ug/disc after 2 days by paper disc method; type: functional; settings: NBRC 3207, 48 h, read-out: IZ
How it was run: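 Paper disc diffusion. Strain kept in 20% glycerol at −80 °C, then grown 2 days at 37 °C in Middlebrook 7H9 broth with 0.05% polysorbate 80, 0.5% glycerol and 10% OADC. Adjusted to 1.0 × 10^6 CFU/mL and spread on the same medium with 1.5% agar. Sample in CH3OH dried onto 6 mm discs. Plates incubated 37 °C, 2 days. Inhibition zone read in mm. Streptomycin sulfate (5 μg/disc) positive control; CH3OH negative control.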

[3] = test system: Mycolicibacterium smegmatis; test: Antimycobacterial activity against Mycobacterium smegmatis NBRC 3207 at 5 ug/disc after 2 days by paper disc method; type: functional; settings: NBRC 3207, 48 h, read-out: IZ; how it was run: as §1

Row | SMILES | IC50 (Huh-7) | inhibition [1] | zone of inhibition at 10 µg/disc [2] | zone of inhibition at 5 µg/disc [3]
1 | COc1cccc2c1C(=O)c1c(O)c3c(c(O)c1C2=O)C[C@@](O)(C(=O)CO)C[C@@H]3O[C@H]1C[C@H](N)[C@H](O)[C@H](C)O1 [DOXORUBICIN] | 0.4 µM | – | – | –
2 | CCCCC[C@H]1O[C@@H]2CC[C@H]1NC(=N)N2 | > 10 µM | inactive | – | –
3 | C1=C\[C@H]2[C@@H]3CCCC[C@H]3C[C@@H]2NCCCN[C@@H]2C[C@@H]3CCCC[C@H]3[C@@H]2/C=C/1 | > 10 µM | – | 12 mm | –
4 | N[C@@H]1C[C@@H]2CCCC[C@H]2[C@@H]1/C=C\C=C\[C@H]1[C@@H]2CCCC[C@H]2C[C@@H]1N | 7.8 µM | – | 7 mm | –
5 | CN[C@@H]1[C@H](O[C@H]2[C@H](O[C@H]3[C@H](O)[C@@H](O)[C@H](N=C(N)N)[C@@H](O)[C@@H]3N=C(N)N)O[C@@H](C)[C@]2(O)C=O)O[C@@H](CO)[C@H](O)[C@H]1O [STREPTOMYCIN SULFATE] | – | – | – | 30 mm
6 | C1=C\[C@H]2[C@@H]3CCCC[C@H]3C[C@H]2NCCCN[C@H]2C[C@@H]3CCCC[C@H]3[C@@H]2/C=C/1 | 6.7 µM | – | 7 mm | –
7 | N[C@@H]1C[C@@H]2CCCC[C@H]2[C@@H]1/C=C/C=C\[C@H]1[C@@H]2CCCC[C@H]2C[C@@H]1N | 7.2 µM | – | 8 mm | –
8 | C1=C/[C@H]2[C@@H]3CCCC[C@H]3C[C@H]2NCCCN[C@@H]2C[C@@H]3CCCC[C@H]3[C@@H]2/C=C/1 | 3.9 µM | – | 12 mm | –
9 | CCCCC[C@@H]1O[C@@H]2CC[C@H]1NC(=N)N2 | > 10 µM | inactive | – | –
10 | C1=C/[C@H]2[C@@H]3CCCC[C@H]3C[C@@H]2NCCCN[C@@H]2C[C@@H]3CCCC[C@H]3[C@@H]2/C=C/1 [HALICLONADIAMINE] | 3.6 µM | – | 16 mm | –
